Results collected from several papers.

| SMILES | cell line | assay | setting | IC50 [µM] |
| --- | --- | --- | --- | --- |
| COc1cc(NC(=O)C2=C(C)NC(C)=C(C(=O)Nc3cc(OC)c(Cl)cc3OC)C2c2ccc(O)cc2)c(OC)cc1Cl | Vero | cell growth or viability, MTT | – | 51.8 |
| COc1cc2c3c(n(CCCN4CCOCC4)c(=O)c2cc1OC)-c1nc2c(cc1C3=O)OCO2 | HL-60 | cell growth or viability, MTS | 72 h | > 2 |
| CC1(C)CCC(CN2CCN(c3ccc(C(=O)NS(=O)(=O)c4ccc(NCC5CCOCC5)c([N+](=O)[O-])c4)c(Oc4cnc5[nH]ccc5c4)c3)CC2)=C(c2ccc(Cl)cc2)C1 | HL-60 | cell growth or viability, ATP luminescence | 48 h | 3.04 |
| COc1ccc(NC(=O)C2=C(C)NC(C)=C(C(=O)Nc3ccc(OC)cc3OC)C2c2ccccc2)c(OC)c1 | Vero | cell growth or viability, MTT | – | 86.5 |
| CC#CCOc1ccc(/C=C/c2cc(OC)cc(OC)c2-c2cnnn2C(=O)NC(C)C)cc1 | RAW264.7 | NO release, inhibitor, Griess | 24 h, LPS-stimulated | 5.5 |
| COc1cc(NC(=O)c2ccccn2)ccc1S(N)(=O)=O | RAW264.7 | cell growth or viability, MTT | 48 h | > 100 |
| CC(C)Oc1ccc(S(=O)(=O)c2ccc(Oc3cc(OCC(N)=O)c(C(=O)C(Cl)Cl)cc3[N+](=O)[O-])cc2)cc1 | NCI-H1299 | cell growth or viability, MTT | 72 h | 0.31 |
| CC#CCOc1ccc(/C=C/c2cc(OC)cc(OC)c2-c2cnnn2C(=O)NCCc2ccccc2)cc1 | RAW264.7 | NO release, inhibitor, Griess | 24 h, LPS-stimulated | 6.1 |
| COc1cc(NC(=O)c2ccco2)ccc1S(N)(=O)=O | RAW264.7 | cell growth or viability, MTT | 48 h | > 100 |
| COc1cc2c(NC3CCN(CCCC(=O)NCCCCCCCCCCCC(=O)N[C@H](C(=O)N4C[C@H](O)C[C@H]4C(=O)NCc4ccc(-c5scnc5C)cc4)C(C)(C)C)CC3)nc(N3CCC(F)(F)CC3)nc2cc1OCCCN1CCCC1 | NCI-H1299 | cell growth or viability, CCK-8 | 8 days | 5 |
| COc1ccc(NC(=O)C2=C(C)NC(C)=C(C(=O)Nc3cc(OC)c(Cl)cc3OC)C2c2cccc(Cl)c2)c(OC)c1 (centres unmarked) | Vero | cell growth or viability, MTT | – | 49.6 |
| C#CCOc1ccc(/C=C/c2cc(OC)cc(OC)c2-c2cnnn2C(=O)NCCc2ccccc2)cc1 | RAW264.7 | NO release, inhibitor, Griess | 24 h, LPS-stimulated | 11.7 |
| CC(C)c1ccccc1[C@@H]1CCCN1C1CC2(CCN(c3ccc(C(=O)NS(=O)(=O)c4ccc(NC[C@H]5CC[C@](C)(O)CC5)c([N+](=O)[O-])c4)c(Oc4cnc5[nH]ccc5c4)c3)CC2)C1 | Maver1 | cell growth or viability, ATP luminescence | 48 h | 0.00096 |
| CCCOc1ccc(/C=C/c2cc(OC)cc(OC)c2-c2cnnn2C(=O)NCCc2ccccc2)cc1 | RAW264.7 | NO release, inhibitor, Griess | 24 h, LPS-stimulated | 10.6 |
| C=C(F)C(=O)N1CCN(c2nc(OC[C@@H]3CCCN3C)nc3c2CCN(c2cccc4cccc(Cl)c24)C3)C[C@@H]1CC#N | OV56 | cell growth or viability, ATP luminescence | 3D culture | > 1 |
| CCOc1ccc(C(=O)Nc2ccc(S(N)(=O)=O)c(OC)c2)cc1 | RAW264.7 | cell growth or viability, MTT | 48 h | > 100 |
| COc1cc2c3c(n(CCCNC(C)C)c(=O)c2cc1OC)-c1nc2c(cc1C3=O)OCO2 | HL-60 | cell growth or viability, MTS | 72 h | 0.328 |
